Screening results: PubChem BioAssay, several laboratories
SKKanGAS inh: SKKanGAS growth inhibition. S. pyogenes SKKanGAS, kanamycin growth, BacTiter-Glo, 6 h. inhibition, % at 7.5 µM. hit rate 1.3% among 300,000. AID 1662;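 active = mean replicate score, as percent of positive control median, at least 50; inconclusive = mean below 50 but one replicate at or above 50; inactive = mean and every replicate below 50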;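 note: strain carries kanamycin resistance gene driven by streptokinase promoter and grows in 40 µg/ml kanamycin; loss of luminescence reflects streptokinase promoter inhibition or plain growth inhibition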
sPLA2-III inh: Blocks human group III sPLA2 activity; hit rate 0.56% among 370,000; QFRET BODIPY PC-A2 liposome hydrolysis, fluorescence; inhibition, % at 12.2 µM; AID 743126;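 active = inhibition above mean plus 3 SD of compounds lying within the high and low control bounds, cut at about 19% in these data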
ASAP1 inh: inhibitors of human ASAP1 ArfGAP activity; ASAP1-stimulated ARF1 GTP hydrolysis, GDP FP detection; inhibition, % at 16.5 µM; AID 624377; hit rate 0.19% among 360,000; Q9ULH1; in the data active = inhibition above about 25%
Calb FLC: affects C. albicans growth with fluconazole | AID 1979 | C. albicans CaCi-2 (fluconazole-resistant clinical isolate) + fluconazole, Alamar Blue growth, 48 h | growth inhibition, % (concentration not given with the values) | hit rate 0.57% among 300,000;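 active = growth inhibition above about 58% in most replicates, limit read from the data, passing the limit was not always enough; inconclusive = exactly half the replicates above a set limit; inactive = most replicates below a set limit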;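 note: all wells also contain fluconazole at 8 µg/ml as a sub-toxic cotreatment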
ARFGAP1 inh: inhibits rat ARF GTPase activating protein 1. Q62848. Arfgap1-stimulated ARF1 GTP hydrolysis, GDP FP detection. inhibition, % at 16.5 µM. hit rate 0.26% among 360,000. AID 651572;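 active = inhibition above a per-plate limit, mean inhibition of low control wells plus 3 SD, cut at about 25% in these data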
Target sequence (Q62848 1-136 limits assumed): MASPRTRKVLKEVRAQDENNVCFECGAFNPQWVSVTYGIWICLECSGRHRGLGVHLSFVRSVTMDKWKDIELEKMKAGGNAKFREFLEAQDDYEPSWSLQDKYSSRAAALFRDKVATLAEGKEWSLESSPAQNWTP
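System: truncated rat Arfgap1 GAP domain / Benchmarks: high control wells lacking Arfgap1, low control full reaction with DMSO / Times: compound-enzyme preincubation 20 min, reaction 120 min, detection 60 min, 25 °C / Repeats: one replicate per compound / Also added: human ARF1(Δ1-17)-GTP substrate / Measured by: Tracer-displacement fluorescence polarization with EDTA stop, 620/688 nm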
ARFGAP1 confirm: confirmation of rat ARFGAP1 inhibitors; hit rate 30% among 890; ARFGAP1-stimulated ARF1 GTP hydrolysis, GDP tracer FP; inhibition, % at 16.5 µM; shares compounds with ARFGAP1 inh; AID 651608;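 active = average inhibition over triplicates above the hit cutoff set in the earlier primary screen, cut at about 25% in these data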
Target sequence (Q62848 whole entry, looked up): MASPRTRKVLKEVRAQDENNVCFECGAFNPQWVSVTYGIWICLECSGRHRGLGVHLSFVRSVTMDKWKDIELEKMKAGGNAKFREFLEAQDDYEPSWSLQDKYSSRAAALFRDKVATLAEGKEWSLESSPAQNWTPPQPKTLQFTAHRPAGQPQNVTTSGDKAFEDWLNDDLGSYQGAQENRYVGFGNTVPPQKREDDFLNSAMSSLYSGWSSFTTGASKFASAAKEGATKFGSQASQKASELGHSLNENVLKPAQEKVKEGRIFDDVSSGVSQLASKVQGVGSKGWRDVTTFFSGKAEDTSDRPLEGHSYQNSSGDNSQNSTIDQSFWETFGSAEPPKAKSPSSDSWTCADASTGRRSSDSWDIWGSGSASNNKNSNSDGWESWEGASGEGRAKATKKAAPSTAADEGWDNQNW
Numbers stand for hits. Shown are actives, neighbours in structure and some others; about 2.3% of the full set was active somewhere.

Results for CCOC(=O)C1=C(CBr)NC(=O)NC1C (stereo unspecified) ?
SKKanGAS inh: inactive; sPLA2-III inh: inactive; ASAP1 inh: inactive; Calb FLC: inactive; ARFGAP1 inh: 32.7; ARFGAP1 confirm: inactive

Results for COc1cccc(CNC(=O)CN2CCCc3ccccc32)c1OC ?
sPLA2-III inh: inactive

What do the screens show for `CC(C)NC(=O)c1ccccc1NC(=O)CN(c1ccc2c(c1)OCO2)S(C)(=O)=O`?
SKKanGAS inh: inactive; sPLA2-III inh: inactive; ASAP1 inh: inactive; Calb FLC: inactive; ARFGAP1 inh: 30; ARFGAP1 confirm: inactive

What do the screens show for `CC(=O)c1ccc(NC(=O)COC(=O)c2c3c(nc4ccccc24)/C(=C\c2cccs2)CCC3)cc1`?
SKKanGAS inh: inactive; sPLA2-III inh: inactive; ASAP1 inh: inactive; Calb FLC: inactive; ARFGAP1 inh: 32.0; ARFGAP1 confirm: inactive

What do the screens show for `Oc1ccc(NC(=S)N=Nc2c(O)[nH]c3ccc(Br)cc23)cc1`?
SKKanGAS inh: inactive; sPLA2-III inh: inactive; ASAP1 inh: inactive; Calb FLC: inactive; ARFGAP1 inh: 29.0; ARFGAP1 confirm: inactive

Results for O=C(CSc1ncn[nH]1)NCc1ccccc1Cl ?
SKKanGAS inh: inactive; sPLA2-III inh: inactive; ASAP1 inh: inactive; Calb FLC: inactive; ARFGAP1 inh: 25; ARFGAP1 confirm: inactive

How did CC(C)CCC(CCNCc1ccccn1)c1ccc(Cl)cc1 (stereo unspecified) do in these assays?
SKKanGAS inh: 51; sPLA2-III inh: inactive; ASAP1 inh: inactive; Calb FLC: inactive; ARFGAP1 inh: 31; ARFGAP1 confirm: inactive

What do the screens show for `c1ccc(CCNc2nc(-c3cccnc3)cs2)cc1`?
SKKanGAS inh: inactive; sPLA2-III inh: inactive; ASAP1 inh: inactive; Calb FLC: inactive; ARFGAP1 inh: inactive

How did OCCOCCNc1ncnc2sc(-c3ccccc3)cc12 do in these assays?
SKKanGAS inh: inactive; sPLA2-III inh: inactive; ASAP1 inh: inactive; Calb FLC: inactive; ARFGAP1 inh: 35.9; ARFGAP1 confirm: inactive

How did COc1ccc(-c2cc(-c3nnc4sc(-c5cccs5)nn34)[nH]n2)cc1 do in these assays?
sPLA2-III inh: inactive

How did Nn1cnnc1N/N=C\c1ccc(-c2ccccc2[N+](=O)[O-])o1 do in these assays?
SKKanGAS inh: inactive; sPLA2-III inh: inactive; ASAP1 inh: inactive; Calb FLC: inactive; ARFGAP1 inh: 27.5; ARFGAP1 confirm: inactive

What do the screens show for `O=[N+]([O-])c1ccc(S(=O)(=O)Nc2nc(-c3ccccc3)cs2)cc1`?
SKKanGAS inh: inactive; sPLA2-III inh: inactive; ASAP1 inh: inactive; Calb FLC: inactive; ARFGAP1 inh: inactive

Results for Oc1c(Cl)cc(CN2CCOCC2)c2cccnc12 ?
sPLA2-III inh: inactive; ASAP1 inh: inactive; ARFGAP1 inh: inactive

How did COc1ccc(-n2cc(CN(C)C(C)c3ccncn3)c(-c3cccc(F)c3)n2)cc1 (stereo unspecified) do in these assays?
SKKanGAS inh: inactive; sPLA2-III inh: inactive; ASAP1 inh: inactive; Calb FLC: inactive; ARFGAP1 inh: 27; ARFGAP1 confirm: inactive

How did CCC(CC)=N/N=C/c1c(O)n(CC)c2cc(C3=NNC(=O)CC3)ccc12 do in these assays?
SKKanGAS inh: inactive; sPLA2-III inh: inactive; ASAP1 inh: inactive; Calb FLC: inactive; ARFGAP1 inh: inactive

What do the screens show for `COc1cc(/C=N/NC(=O)c2cc(-c3cccc(Br)c3)nc3ccccc23)cc(OC)c1O`?
SKKanGAS inh: inactive; sPLA2-III inh: inactive; ASAP1 inh: inactive; Calb FLC: inactive; ARFGAP1 inh: 27; ARFGAP1 confirm: inactive

How did Brc1ccc(-c2noc3c2-c2nc(-c4ccccc4)sc2CC3)cc1 do in these assays?
SKKanGAS inh: inactive; sPLA2-III inh: inactive; ASAP1 inh: inactive; Calb FLC: inactive; ARFGAP1 inh: 27.4; ARFGAP1 confirm: inactive

What do the screens show for `C#CCOCCOCCOCCNc1nc(N2CCOCC2)nc(N2CCN(C(=O)[C@H](CCC(=O)O)n3cc(C(N)CO)nn3)CC2)n1` (stereo partly specified)?
sPLA2-III inh: inactive

What do the screens show for `COc1ccccc1CNC(=O)COc1cc(O)c2c(c1)OC(C)(C)CC2=O`?
sPLA2-III inh: inactive; ASAP1 inh: inactive; ARFGAP1 inh: inactive

Results for Cc1cccc(NC(=O)C2C(c3ccccc3)C2(Cl)Cl)c1 (stereo unspecified) ?
SKKanGAS inh: inactive; sPLA2-III inh: inactive; ASAP1 inh: inactive; Calb FLC: inactive; ARFGAP1 inh: 28.1; ARFGAP1 confirm: inactive

What do the screens show for `COc1cccc(/C=N/Nc2cc(N3CCOCC3)ncn2)c1O`?
SKKanGAS inh: 99; sPLA2-III inh: inactive; ASAP1 inh: inactive; Calb FLC: 98; ARFGAP1 inh: 29; ARFGAP1 confirm: 43

What do the screens show for `N#C/C(=C(\O)Cc1ccccc1)c1nc2ccccc2[nH]1`?
SKKanGAS inh: inactive; sPLA2-III inh: inactive; ASAP1 inh: inactive; Calb FLC: inactive; ARFGAP1 inh: inactive

What do the screens show for `Nc1ccc(-c2nnnn2-c2ccc(N)cc2)cc1`?
SKKanGAS inh: inactive; sPLA2-III inh: inactive; ASAP1 inh: inactive; Calb FLC: inactive; ARFGAP1 inh: inactive

What do the screens show for `COCCCNC(=O)C[C@H]1C[C@@]2(C(=O)OC)C(=C[C@H](COCc3ccccc3)O[C@@H]2C)N(CCc2ccc(OC)c(OC)c2)C1=O`?
sPLA2-III inh: inactive

How did N#CC(C#N)=c1ccc2c(c1)N1C3=C(CCCC3)CC3CCCCC31N=2 (stereo unspecified) do in these assays?
SKKanGAS inh: inactive; sPLA2-III inh: inactive; ASAP1 inh: inactive; Calb FLC: inactive; ARFGAP1 inh: inactive

How did O=C(Nc1cc([N+](=O)[O-])ccc1Cl)c1cccnc1 do in these assays?
SKKanGAS inh: inactive; sPLA2-III inh: inactive; ASAP1 inh: inactive; Calb FLC: inactive; ARFGAP1 inh: 25.1; ARFGAP1 confirm: inactive

What do the screens show for `N/C(Cc1cccc2ccccc12)=N\OC(=O)c1ccccc1F`?
SKKanGAS inh: inactive; sPLA2-III inh: inactive; ASAP1 inh: inactive; Calb FLC: inactive; ARFGAP1 inh: inactive

How did CN(C)S(=O)(=O)c1ccc(C(=O)N(c2ccccn2)c2ccccn2)cc1 do in these assays?
SKKanGAS inh: inactive; sPLA2-III inh: inactive; ASAP1 inh: inactive; Calb FLC: inactive; ARFGAP1 inh: 30.6; ARFGAP1 confirm: inactive

What do the screens show for `O=[N+]([O-])c1cccc(/C=C/c2nc3ccc([N+](=O)[O-])cc3[nH]2)c1`?
SKKanGAS inh: inactive; sPLA2-III inh: inactive; ASAP1 inh: inactive; Calb FLC: inactive; ARFGAP1 inh: 25.0; ARFGAP1 confirm: 25.9

What do the screens show for `Oc1ccc2ccccc2c1CNc1ccc2ccccc2c1`?
sPLA2-III inh: inactive; ASAP1 inh: inactive; ARFGAP1 inh: 29.9; ARFGAP1 confirm: inactive

What do the screens show for `COC(=O)c1c(C)[nH]c(C)c1-c1ccccc1`?
SKKanGAS inh: inactive; sPLA2-III inh: inactive; ASAP1 inh: inactive; Calb FLC: inconclusive; ARFGAP1 inh: 24.8; ARFGAP1 confirm: inactive
